Experimental data from ChEMBL document CHEMBL5325427.
Converted amounts (≈) assume the structure as drawn. The source made the active and inactive calls. The calls are words filed in the database; no cut-off is given here.

Key:
[1] = Permeability of the compound across apical to basolateral side in human Caco-2 cells at pH 6.5 to 7.4; assay type: ADME, cell-based; settings: Caco-2, pH 6.5, read-out: permeability
Method in brief: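 Caco-2 cells (0.5 × 10^6/well) were grown 7 days on collagen-coated transwell filters. Compound was dosed at 50, 75 and 100 μM input in 1% DMSO/HBSS, apical pH 6.5 and basolateral pH 7.4. Samples were taken every 30 min for 2 h in duplicate and quantified by LC/MS/MS. Papp was calculated from receiver concentration, time, area and mid-point donor and receiver concentrations. Monolayer integrity required fluorescein Papp below 1.5 × 10−6 cm/s.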

[2] = Toxicity in Balb/c mouse assessed as change in histological variation in spleen at 12.5 to 25 mg/kg by H and E staining based analysis; assay type: organism-based; settings: in vivo, dose 12.5-25 mg/kg
Method in brief: (§1)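 After the 14-day daily intraperitoneal dosing (12.5 or 25 mg/kg, female Balb/c), liver, kidney, spleen, heart and lung were fixed 24 h in 10% neutral-buffered formalin and paraffin-embedded. Sections of 4 μm were stained with H&E. Lesions were scored nil 0, mild 1, moderate 2, severe 3.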

[3] = Toxicity in Balb/c mouse assessed as histological changes in spleen by measuring toxicity score at 12.5 to 25 mg/kg by H and E staining based analysis; assay type: organism-based; settings: in vivo, dose 12.5-25 mg/kg
[4] = target: Replicase polyprotein 1ab (Severe acute respiratory syndrome coronavirus 2, UniProt P0DTD1); assay: Inhibition of recombinant SARS CoV-2 PL protease assessed as deubiquitination activity using ubiquitinated fluorogenic as substrate incubated for 2 hrs followed by substrate addition for 1 hr by synergy TM HTX microplate reader analysis
[5] = test system: Middle East respiratory syndrome-related coronavirus; assay: Antiviral activity against MERS-CoV NRCE-HKU270 infected in Vero E6 cells assessed as inhibition of viral growth; assay type: functional, organism-based; settings: NRCE-HKU270, Vero C1008
[6] = Toxicity in Balb/c mouse assessed as effect on albumin at 12.5 to 25 mg/kg; assay type: organism-based; settings: in vivo, dose 12.5-25 mg/kg
Method in brief: (§2)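 Female Balb/c mice were randomised to vehicle (0.5% DMSO in PBS) or 12.5 or 25 mg/kg intraperitoneally daily for 14 days, then followed 12 days after treatment. Body weight, haematology and blood chemistry were compared with vehicle controls; n = 3–5.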

[7] = Toxicity in Balb/c mouse assessed as effect on ALP at 12.5 to 25 mg/kg; assay type: organism-based; settings: in vivo, dose 12.5-25 mg/kg; method in brief: as §2
[8] = Toxicity in Balb/c mouse assessed as change in histological variation in heart at 12.5 to 25 mg/kg by H and E staining based analysis; assay type: organism-based; settings: in vivo, dose 12.5-25 mg/kg; method in brief: as §1
[9] = test system: SARS-CoV-2; assay: Antiviral activity against SARS- CoV-2 infected in Vero E6 cells assessed as virucidal activity pretreated with cells for 24 hrs followed by viral infection for 1 hr and measured after 1 hr by plaque assay relative to control; assay type: functional, Severe acute respiratory syndrome coronavirus 2; settings: time 26 hrs
[10] = test system: SARS-CoV-2; assay: Antiviral activity against SARS- CoV-2 infected in Vero E6 cells assessed as viral replication pretreated with cells for 24 hrs followed by viral infection for 1 hr and measured after 1 hr by plaque assay relative to control; assay type: functional, Severe acute respiratory syndrome coronavirus 2; settings: time 26 hrs
[11] = test system: SARS-CoV-2; assay: Antiviral activity against SARS-CoV-2 NRC-03-nhCoV infected in african green monkey Vero E6 cells assessed as inhibition of viral growth pre-infected cells with virus for 1 hr followed by compound addition for 1 hr and measured after 72 hrs by crystal violet staining based analysis; assay type: functional, organism-based; settings: Severe acute respiratory syndrome coronavirus 2, NRC-03-nhCoV, Vero C1008
[12] = test system: SARS-CoV-2; assay: Antiviral activity against SARS CoV-2 infected in human Caco-2 cells assessed as reduction in INF-alpha expression at 20 ug/ml preincubated with cells for 24 hrs followed by viral infection and measured after 1 to 3 hrs by real-time PCR assay; assay type: functional, organism-based; settings: Severe acute respiratory syndrome coronavirus 2, dose 20.0 µg/ml, time 25-28 hrs
[13] = Stability in CD-1 mouse liver microsomes assessed as half life at 1 uM in presence of NADPH by LC-MS-MS analysis; assay type: ADME, Microsome
[14] = test system: SARS-CoV-2; assay: Antiviral activity against SARS CoV-2 HCoV-19/Egypt/NRC-1/2020 infected in human Caco-2 cells assessed as inhibition of ORFb1 RNA at 20 ug/ml pre-infected with virus for 1 hr followed by cell addition for 1 hr and measured after 1 to 12 hrs by RT-PCR analysis relative to control; assay type: functional; settings: Severe acute respiratory syndrome coronavirus 2, HCoV-19/Egypt/NRC-1/2020, Caco-2, time 3-14 hrs
[15] = test system: SARS-CoV-2; assay: Antiviral activity against SARS CoV-2 HCoV-19/Egypt/NRC-1/2020 infected in human Caco-2 cells assessed as reduction in spike RNA expression at 20 ug/ml pre-infected with virus for 1 hr followed by cell addition for 1 hr and measured after 6 to 12 hrs by RT-PCR analysis; assay type: functional, organism-based; settings: Severe acute respiratory syndrome coronavirus 2, dose 20.0 µg/ml, time 8-14 hrs
[16] = Toxicity in Balb/c mouse assessed as histological changes in heart by measuring toxicity score at 12.5 to 25 mg/kg by H and E staining based analysis; assay type: organism-based; settings: in vivo, dose 12.5-25 mg/kg; method in brief: as §1
[17] = test system: SARS-CoV-2; assay: Antiviral activity against SARS- CoV-2 infected in Vero E6 cells assessed as viral adsorption pretreated with cells for 24 hrs followed by viral infection and measured after 1 hr by crystal violet staining based analysis relative to control; assay type: functional, Severe acute respiratory syndrome coronavirus 2; settings: time 25 hrs
[18] = test system: SARS-CoV-2; assay: Antiviral activity against SARS CoV-2 HCoV-19/Egypt/NRC-1/2020 infected in human Caco-2 cells assessed as reduction in viral ORFb1 RNA expression at 20 ug/ml pre-infected with virus for 1 hr followed by cell addition for 1 hr and measured after 1 to 12 hrs by RT-PCR analysis; assay type: functional, organism-based; settings: Severe acute respiratory syndrome coronavirus 2, dose 20.0 µg/ml, time 3-14 hrs
[19] = Toxicity in Balb/c mouse assessed as effect on glucose at 12.5 to 25 mg/kg; assay type: organism-based; settings: in vivo, dose 12.5-25 mg/kg; method in brief: as §2

With `COc1ccc2[nH]c3c(c2c1)C[C@]1(OC)CC[C@H]2c4[nH]c5ccccc5c4CCN2[C@@H]1C3` the Papp A→B [1] was 5.9 ×10⁻⁶ cm/s, the Activity [2] was “Non-Toxic” and the Activity [3] was 0. The IC50 [4] was 386 µM, the IC50 [5] was 6.21 µg/mL (≈ 14.5 µM) and the Activity [6] was “Non-Toxic”. For the same compound, the Activity [7] was “Non-Toxic”, the Activity [8] was “Non-Toxic” and the Activity [9] was over 90%. For the same compound, the Activity [10] was 8.5%, the IC50 [11] was 12.1 µg/mL (≈ 28.3 µM) and the Activity [12] was “Active”. The t1/2 [13] was over 1 h, the inhibition at 20 µg/mL [14] was over 70% and the Activity [15] was “Active”. For the same compound, the Activity [16] was 0, the Activity [17] was 2.5% and the Activity [18] was “Active”. The Activity [19] was “Non-Toxic”.
